MT1-MMP act inh – blockers of MT1-MMP proenzyme processing, primary screen, HT1080 RFP-PRO-GFP cells, GFP/RFP fluorescence; Matrix metalloproteinase-14 (Homo sapiens), P50281; GFP/RFP ratio fluorescence, overnight; percent of plate control window, DMSO zero; GFP/RFP ratio change, % at 20 µM; actives 0.061% (n = 360,000); AID 651647, 2012;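 active means GFP/RFP ratio change of at least 30% with cell ATP level not reduced by more than half and red fluorescence within 50% of control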
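Assay system: HT1080 RFP-PRO-GFP cells. Benchmarks: DMSO vehicle wells and RFP-L50D-GFP reporter cell wells. Times: overnight cell settling, then overnight compound exposure, 37 °C, 5% CO2. Compound: 20 µM single dose, 1% DMSO. Read-out basis: GFP/RFP fluorescence ratio.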
SKN-1 inh – suppressors of acrylamide-induced Pgst-4::GFP reporter in worms, primary screen, SKN-1 inhibitor project, whole organism, uHTS, GFP/RFP fluorescence ratio, strain VP596; C. elegans VP596 Pgst-4::GFP/RFP ratio, 24 h; inhibition, % at 21.8 µM; actives 0.49% (n = 360,000); AID 624304, 2012;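 active means interference check ratio from 0.5 to 1.5 plus GFP to RFP signal ratio inhibition reaching or exceeding a fixed threshold, cut at about 30% in these data, passing the limit was not always enough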
CSN inh – inhibitors of CSN-mediated cullin deneddylation, primary screen, biochemical, fluorescence polarization, uHTS. actives 0.38% (n = 360,000). AID 651999, 2013. Purified CSN, SCF-Nedd8-OG deneddylation. COP9 signalosome complex subunit 5 (Homo sapiens), Q92905. inhibition, % at 12.5 µM;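 active means pattern-corrected inhibition above about 35%, with an unprinted fluorescence ratio check between 0.5 and 1.5, limit read from the data, passing the limit was not always enough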
Target sequence (Q92905 whole entry, looked up, one chain of several): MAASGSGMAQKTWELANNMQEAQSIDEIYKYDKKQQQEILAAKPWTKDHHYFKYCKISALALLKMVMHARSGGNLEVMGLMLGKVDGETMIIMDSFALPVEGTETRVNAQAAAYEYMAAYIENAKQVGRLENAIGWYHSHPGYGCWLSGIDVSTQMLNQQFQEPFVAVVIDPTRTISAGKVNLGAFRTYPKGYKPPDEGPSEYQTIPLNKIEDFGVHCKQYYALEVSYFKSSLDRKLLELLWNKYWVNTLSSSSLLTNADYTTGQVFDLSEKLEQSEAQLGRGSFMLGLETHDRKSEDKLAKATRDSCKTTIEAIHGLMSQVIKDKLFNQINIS
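assay system = purified human Csn5 enzyme expressed in HEK293T cells | amount = 0.24 nM enzyme | buffer or medium = Tris/NaCl/DTT buffer, pH 7.5 | reagent = 10 nM SCFSkp2-Nedd8OG | compound = one concentration, 12.5 µM, 0.25% DMSO | times = 90 min reaction at room temperature | signal = FP | read-out basis = % inhibition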
DNMT1 inh – human DNMT1 methyltransferase inhibitors, primary screen, biochemical, molecular beacon, fluorescence, HinP1I cleavage, uHTS | DNA (cytosine-5)-methyltransferase 1 (Homo sapiens), P26358 | inhibition (reported as % activation of signal), % at 10 µM | actives 0.83% (n = 360,000) | AID 588458, 2011; in the data active means inhibition above about 50%
Rpn11 block – Rpn11 (PSMD14) deubiquitinase inhibitors, primary screen, biochemical, fluorescence polarization, uHTS | actives 0.59% (n = 360,000) | human 26S proteasome, Ub4-pepOG fluorescence polarization; 20S core pre-blocked with epoxomicin | inhibition, % at 20 µM | 26S proteasome non-ATPase regulatory subunit 14 (Homo sapiens), O00487;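 active means inhibition at 20 µM, scaled to each plate's controls, above about 33%, limit read from the data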
Target sequence (O00487 whole entry, looked up): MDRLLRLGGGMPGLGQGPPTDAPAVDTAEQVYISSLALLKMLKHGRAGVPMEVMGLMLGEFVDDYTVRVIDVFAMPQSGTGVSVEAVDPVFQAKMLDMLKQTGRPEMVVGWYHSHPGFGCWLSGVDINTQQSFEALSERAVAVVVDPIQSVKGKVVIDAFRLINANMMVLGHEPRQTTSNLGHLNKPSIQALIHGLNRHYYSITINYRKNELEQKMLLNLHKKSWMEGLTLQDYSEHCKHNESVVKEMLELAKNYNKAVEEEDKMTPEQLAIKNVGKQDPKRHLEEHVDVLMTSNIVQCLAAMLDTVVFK
SUMO1 PPI mod – modulators of SUMO1 protein-protein interactions, primary screen, biochemical, uHTS. SUMO1 binding to a labelled peptide, TR-FRET, 1 h. Small ubiquitin-related modifier 1 (Homo sapiens), P63165. actives 0.33% (n = 360,000). inhibition, % at 20 µM. AID 602429, 2012; in the data active means inhibition above about 37%
DNMT1 confirm – DNMT1 methyltransferase inhibitor retest, confirmation, biochemical, molecular beacon, fluorescence, single concentration | shares compounds with DNMT1 inh | DNMT1 molecular beacon HinP1I cleavage | inhibition, % at 10 µM | actives 8% (n = 2,300);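 active means average inhibition of at least 30% in the single-concentration confirmation test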
Beacon interf – shows spectral interference in the DNMT1 beacon assay | activation (fluorescence interference), % at 10 µM | AID 602387 | actives 1% (n = 2,300) | DNMT1 molecular beacon spectral interference counterscreen, fluorescence 485/520 | shares compounds with DNMT1 inh;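 active means activation of at least 30% at 10 µM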;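 further: DNMT1 catalytic domain with a HinP1I cleavage step and a FAM/dabcyl DNA beacon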
Numbers stand for hits. Only some compounds are listed: those with a hit (about 2.3% of all), similar ones and a draw of the others.

Cc1cccc(Cl)c1OCCCn1ccnc1 was read as MT1-MMP act inh inactive, SKN-1 inh inactive, CSN inh inactive, DNMT1 inh 67, Rpn11 block inactive, SUMO1 PPI mod inactive, DNMT1 confirm inactive and Beacon interf inactive.
COc1cc(C=NNc2ccccc2[N+](=O)[O-])cc(OC)c1OC was read as MT1-MMP act inh inactive, SKN-1 inh inactive, CSN inh inactive, DNMT1 inh 53.4, Rpn11 block inactive, SUMO1 PPI mod inactive, DNMT1 confirm inactive and Beacon interf inactive.
For COc1ccc2c(CC(=O)OCC(=O)Nc3cccc(C)c3)coc2c1 the results were MT1-MMP act inh inactive, SKN-1 inh inactive, CSN inh inactive, DNMT1 inh 50, Rpn11 block inactive, SUMO1 PPI mod inactive, DNMT1 confirm inactive and Beacon interf inactive.
For Cc1ccc2oc(-c3ccc(C)c(NC(=S)NC(=O)c4cccs4)c3)nc2c1 the results were MT1-MMP act inh inactive, SKN-1 inh inactive, CSN inh inactive, DNMT1 inh 51, Rpn11 block inactive, SUMO1 PPI mod inactive, DNMT1 confirm inactive and Beacon interf inactive.
For C[C@H]1CN([C@@H](C)CO)S(=O)(=O)c2ccc(C#Cc3cccnc3)cc2O[C@@H]1CN(C)C(=O)Nc1ccc2c(c1)OCO2 the results were MT1-MMP act inh inactive, SKN-1 inh inactive, CSN inh inactive, DNMT1 inh inactive, Rpn11 block inactive and SUMO1 PPI mod inactive.
Screening CC(C)C(CCNC(=O)CC(Cc1ccccc1)c1ccco1)c1ccco1 (stereo not drawn) returned MT1-MMP act inh inactive, SKN-1 inh inactive, CSN inh inactive, DNMT1 inh 61, Rpn11 block inactive, SUMO1 PPI mod inactive, DNMT1 confirm inactive and Beacon interf inactive.
Screening CCOC(=O)c1ccccc1NC(=O)C=C(C)C returned MT1-MMP act inh inactive, SKN-1 inh inactive, CSN inh inactive, DNMT1 inh inactive, Rpn11 block inactive and SUMO1 PPI mod inactive.
`O=C(O)CC(NCc1ccco1)C(=O)OCCc1ccccc1` (stereo not drawn) gave MT1-MMP act inh inactive, SKN-1 inh inactive, CSN inh inactive, DNMT1 inh inactive, Rpn11 block inactive and SUMO1 PPI mod inactive.
For CCCCN1C(=O)C(CC(=O)NCc2cccc3ccccc23)CC(C(=O)N2CCCCCC2)=C1C (stereo not drawn) the results were MT1-MMP act inh inactive, SKN-1 inh inactive, CSN inh inactive and SUMO1 PPI mod inactive.
COC(=O)c1ccc(-n2c(CCC(=O)O)ccc2-c2ccc(C)cc2)cc1 was read as MT1-MMP act inh inactive, SKN-1 inh inactive, CSN inh inactive, DNMT1 inh inactive, Rpn11 block inactive and SUMO1 PPI mod inactive.
COc1cc(NC(=O)CCCn2c(=S)[nH]c3ccccc3c2=O)cc(OC)c1OC was read as MT1-MMP act inh inactive, SKN-1 inh inactive, CSN inh inactive, DNMT1 inh inactive, Rpn11 block inactive and SUMO1 PPI mod inactive.
Screening Cc1cccc(C)c1NC(=O)CN(Cc1ccccc1)Cc1ccccc1 returned MT1-MMP act inh inactive, SKN-1 inh inactive, CSN inh inactive, DNMT1 inh inactive, Rpn11 block inactive and SUMO1 PPI mod inactive.
`O=C(N/N=C/c1ccc([N+](=O)[O-])cc1)c1cc(-c2ccc3c(c2)OCO3)n[nH]1` gave MT1-MMP act inh inactive, SKN-1 inh inactive, CSN inh inactive, DNMT1 inh 50, Rpn11 block inactive, SUMO1 PPI mod inactive, DNMT1 confirm inactive and Beacon interf inactive.
`Cc1cccc(C)c1NC(=O)C(c1ccccc1OC(F)(F)F)N1CCN(C/C=C/c2ccccc2)CC1` (stereo not drawn) gave MT1-MMP act inh inactive, SKN-1 inh inactive, CSN inh inactive, DNMT1 inh inactive, Rpn11 block inactive and SUMO1 PPI mod inactive.
Screening COc1cccc(-c2ccc3c(c2)O[C@H](CN(C)C(=O)c2ccccc2F)[C@H](C)CN([C@H](C)CO)S3(=O)=O)c1 returned MT1-MMP act inh inactive, SKN-1 inh inactive, CSN inh inactive, DNMT1 inh inactive, Rpn11 block inactive and SUMO1 PPI mod inactive.
Screening S=C(NCc1ccccn1)Nc1cccc(Cl)c1 returned MT1-MMP act inh inactive, SKN-1 inh inactive, CSN inh inactive, DNMT1 inh inactive, Rpn11 block inactive and SUMO1 PPI mod inactive.
Screening c1ccc(COc2cccc(-c3cc4nc(NCc5cccs5)ccn4n3)c2)cc1 returned MT1-MMP act inh inactive, SKN-1 inh inactive, CSN inh inactive, DNMT1 inh inactive, Rpn11 block inactive and SUMO1 PPI mod inactive.
For CCCCCCNC(=O)O[C@H]1C[C@@H]2C(=O)N(c3ccccc3)C(=O)[C@@H]2[C@@H]2CN(S(=O)(=O)c3ccc(C)cc3)C[C@]12O the results were MT1-MMP act inh inactive, SKN-1 inh inactive, CSN inh inactive, DNMT1 inh 76, Rpn11 block inactive, SUMO1 PPI mod inactive, DNMT1 confirm inactive and Beacon interf inactive.
Screening Cc1oc(-c2ccc(F)cc2)cc1-c1nn2c(-c3ccoc3C)nnc2s1 returned MT1-MMP act inh inactive, SKN-1 inh inactive, CSN inh 39, DNMT1 inh 106, SUMO1 PPI mod 41, DNMT1 confirm inactive and Beacon interf inactive.
For Nc1ccc(C(=O)N/N=C/c2cn(Cc3ccc(F)cc3)c3ccccc23)cc1 the results were MT1-MMP act inh inactive, SKN-1 inh inactive, CSN inh inactive, DNMT1 inh inactive, Rpn11 block inactive and SUMO1 PPI mod inactive.
Screening CCOC(=O)c1cc2ccccc2n1C1CCN(C)CC1 returned MT1-MMP act inh inactive, SKN-1 inh inactive, CSN inh inactive and SUMO1 PPI mod inactive.
CSC1=NSC2=NC(=O)/C(=C/c3coc4ccc(O)cc4c3=O)C(=N)N12 was read as MT1-MMP act inh inactive, SKN-1 inh inactive, CSN inh inactive, DNMT1 inh 82, SUMO1 PPI mod 42, DNMT1 confirm inactive and Beacon interf inactive.
`O=C(CCc1nc2ccccc2c(=O)[nH]1)Nc1nnc(SCc2ccc(Cl)cc2)s1` gave MT1-MMP act inh inactive, SKN-1 inh inactive, CSN inh inactive, DNMT1 inh 67.7, Rpn11 block inactive, SUMO1 PPI mod inactive, DNMT1 confirm inactive and Beacon interf inactive.

High-throughput results from PubChem BioAssay.
